Measurements: ChEMBL document CHEMBL1152368, “Synthesis, structure-activity relationships, and biological profiles of a dihydrobenzoxathiin class of histamine H(3) receptor inverse agonists” (Bioorg Med Chem Lett, 2009)

Columns and labels:
[1] = target: Histamine H3 receptor (Rattus norvegicus, UniProt Q9QYN8); assay: Displacement of [3H]R-alpha-methylhistamine from rat histamine H3 receptor by cell-based assay
Outline: (§1)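 Radioligand binding with [³H]R-α-methylhistamine on membranes of CHO or HEK293 cells expressing human, rat or mouse H₃ receptor.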

[2] = target: Histamine H3 receptor (Mus musculus, UniProt P58406); assay: Displacement of [3H]R-alpha-methylhistamine from mouse histamine H3 receptor by cell-based assay; outline: as §1
[3] = target: Histamine H1 receptor (Homo sapiens, UniProt P35367); assay: Inhibition of human histamine H1 receptor
[4] = target: Histamine H2 receptor (Homo sapiens, UniProt P25021); assay: Inhibition of human histamine H2 receptor
[5] = target: Histamine H4 receptor (Homo sapiens, UniProt Q9H3N8); assay: Inhibition of human histamine H4 receptor

Chain of Histamine H3 receptor (Mus musculus, UniProt P58406) (P58406 whole entry): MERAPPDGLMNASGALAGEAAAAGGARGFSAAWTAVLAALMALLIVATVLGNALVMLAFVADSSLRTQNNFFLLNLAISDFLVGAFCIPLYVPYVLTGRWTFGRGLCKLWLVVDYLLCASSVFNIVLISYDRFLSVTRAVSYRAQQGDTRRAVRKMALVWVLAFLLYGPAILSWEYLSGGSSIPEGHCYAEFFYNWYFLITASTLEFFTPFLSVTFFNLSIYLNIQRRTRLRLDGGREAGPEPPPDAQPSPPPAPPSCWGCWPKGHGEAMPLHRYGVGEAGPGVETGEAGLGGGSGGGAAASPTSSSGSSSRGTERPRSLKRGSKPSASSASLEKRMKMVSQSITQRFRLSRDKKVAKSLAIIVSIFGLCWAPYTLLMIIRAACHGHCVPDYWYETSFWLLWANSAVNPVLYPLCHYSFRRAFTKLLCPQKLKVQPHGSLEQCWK
Chain of Histamine H3 receptor (Rattus norvegicus, UniProt Q9QYN8) (Q9QYN8 whole entry): as the sequence (P58406 whole entry) above, with A15T, T286A, G290A, H387R, V389I counted along it
Chain of Histamine H2 receptor (P25021 whole entry): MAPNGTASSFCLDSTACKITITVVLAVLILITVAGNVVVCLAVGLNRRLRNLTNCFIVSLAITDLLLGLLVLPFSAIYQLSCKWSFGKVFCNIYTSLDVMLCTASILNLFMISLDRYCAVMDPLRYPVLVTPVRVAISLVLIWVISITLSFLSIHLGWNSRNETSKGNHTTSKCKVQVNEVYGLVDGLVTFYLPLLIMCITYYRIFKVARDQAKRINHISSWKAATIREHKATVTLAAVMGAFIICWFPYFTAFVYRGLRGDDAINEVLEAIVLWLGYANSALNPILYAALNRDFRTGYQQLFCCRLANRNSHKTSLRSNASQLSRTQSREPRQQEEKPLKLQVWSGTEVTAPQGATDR
Chain of Histamine H1 receptor (P35367 whole entry): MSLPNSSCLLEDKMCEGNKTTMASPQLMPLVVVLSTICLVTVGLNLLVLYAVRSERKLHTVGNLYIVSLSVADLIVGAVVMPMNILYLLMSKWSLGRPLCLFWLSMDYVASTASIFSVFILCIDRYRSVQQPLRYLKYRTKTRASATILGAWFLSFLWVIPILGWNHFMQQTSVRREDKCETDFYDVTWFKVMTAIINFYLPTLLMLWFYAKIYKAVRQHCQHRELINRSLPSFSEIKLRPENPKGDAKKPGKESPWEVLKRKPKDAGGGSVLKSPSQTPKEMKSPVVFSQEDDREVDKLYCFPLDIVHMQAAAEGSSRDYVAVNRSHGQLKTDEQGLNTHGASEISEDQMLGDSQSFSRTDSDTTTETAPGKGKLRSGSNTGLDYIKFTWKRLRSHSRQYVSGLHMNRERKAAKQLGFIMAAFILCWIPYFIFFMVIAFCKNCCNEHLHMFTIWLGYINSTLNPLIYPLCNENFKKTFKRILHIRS

Ki [1]: 2.8 nM | Ki [2]: 5.9 nM | IC50 [3]: > 10000 nM | IC50 [4]: > 10000 nM | IC50 [5]: > 10000 nM
SMILES: COc1cccc2c1O[C@@H](c1ccc(OCCCN3CCCC3)cc1)[C@H](C)S2(=O)=O
